Bioassay records (PubChem)
Sampled rows, rich in hits. Any-hit rate of the full collection: about 9.6%.
BaF3 parental = counter-screen for JAK2V617F inhibitors: parental Ba/F3 viability inhibitors; 220,000 tested, 1.1% active; inhibition, % at 5.6 µM; CellTiter-Glo ATP luminescence;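 active = inhibition above a per-campaign cutoff, the mean inhibition of all tested compounds plus 3 SD, cut at about 27% in these data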
APP 5UTR inh = APP translation inhibition; 190,000 tested, 0.82% active; inhibition, % at 2 µM; SH-SY5Y APP 5'UTR-luciferase reporter, luminescence;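 active = inhibition above a set limit, derived from the sample mean plus 3 SD, cut at about 45% in these data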
L major viab = inhibitors of Leishmania major promastigote growth | Leishmania major promastigotes, resazurin fluorescence viability | inhibition, % at 10 µM | 200,000 tested, 9% active | AID 1063; in the data active = inhibition above about 50%;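 note: promastigotes grown with compound for 44 hours at 28 °C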
MT stabilize HCS = microtubule stabilizers in HeLa cells | 200,000 tested, 0.83% active | HeLa tubulin immunostaining HCS, 24 h; share of cells brighter than vehicle mean+2SD | % tubulin-high responders, % at 10 µM;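 active = plate Z-score above 3 for both tubulin-high and condensed-nucleus cell shares, with cell loss under 80%, at 10 µM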;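 note: anti alpha tubulin signal scored within the nucleus-defined area of each cell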
Ba/F3 V617F tox = lowers viability of Ba/F3 cells expressing EpoR and JAK2V617F; ATP luminescence; inhibition, % at 5.6 µM; 220,000 tested, 1.1% active; AID 1446;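 active = inhibition above the campaign mean plus 3 SD over all tested compounds, cut at about 24% in these data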;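 note: cytokine-independent growth of Ba/F3 cells driven by EpoR plus mutant JAK2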
b-catenin transl = beta-catenin nuclear translocation modulation; HeLa beta-catenin nuclear translocation, immunofluorescence imaging; nuclear translocation activity, % at 5 µM; 190,000 tested, 0.3% active;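 active = nuclear translocation activity above 50% at 5 µM, with a well cell count of 50 or more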;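 note: per-cell ratio of nuclear to cytoplasmic median beta-catenin stain intensity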
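Test system: human HeLa cells, endogenous beta-catenin. Times: 24 h compound exposure, 37°C. Measured by: beta-catenin immunofluorescence imaging with DAPI.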
Large screens that a line does not name were inactive.

O=C(/C=C/c1ccc([N+](=O)[O-])s1)N1CCCCC1	L major viab 98
Cc1cccc(OCC(=O)N2CCC(N3CCCCCC3)CC2)c1	L major viab 92
COc1ccc2[nH]c(=O)c(C(c3nnnn3C3CCCCC3)N3CCN(C)CC3)cc2c1 (centres undefined)	none
O=[N+]([O-])c1ccc(/C=N/Nc2nc(N3CCCCCC3)nc(N3CCCCCC3)n2)o1	L major viab 100
O=C(Cn1nnc(-c2ccccc2NC(=O)c2ccco2)n1)Nc1ccccc1	none
Cc1ccc2c(c1)/C(=N/OS(=O)(=O)c1ccccc1)CCS2	none (no result: b-catenin transl)
O=Cc1ccc(Oc2cnccn2)cc1	APP 5UTR inh 76
Cc1ccc(NC(=O)CSc2nnc(Cc3cccn3C)n2-c2ccc(F)cc2)c(C)c1	L major viab 62
O=C(c1ccc2c(c1)OCO2)C1CCCN(Cc2cccn2-c2cccnc2)C1 (centres undefined)	L major viab 94
CCN(CC)S(=O)(=O)c1ccc2[nH]c(=O)cc(C(=O)Nc3ccc(C)c(S(=O)(=O)N(CC)CC)c3)c2c1	none
O=C(Cn1cc2c(n1)CCCC2)NC1CCCCCC1	none
CCC(Sc1nc2ccccc2s1)C(=O)Nc1cc(C)on1 (centres undefined)	L major viab 67
COc1cccc(C(=O)Nc2cc(NC(=O)c3ccco3)ccc2OC)c1	none (no result: b-catenin transl)
COc1cc(OC)cc(C(=O)NC(C)c2ccc(Br)cc2)c1 (centres undefined)	none
CCN(CC)S(=O)(=O)c1cc(C(=O)N2CCc3ccccc32)ccc1Cl	L major viab 75
COc1ccccc1-c1nn2c(C(F)(F)F)nnc2s1	MT stabilize HCS 14
CCOC(=O)Cc1nnc(NC(=O)CSc2nnc3c(n2)[nH]c2ccccc23)s1	none
O=[N+]([O-])c1ccc(Nc2nc(NCCO)nc(N3CCCC3)n2)cc1	none
O=C(/C=C/c1ccccc1[N+](=O)[O-])N1CCCCC1	none
Cc1ccc(NC(=O)CN(c2ccc(Cl)cc2)S(=O)(=O)c2cc([N+](=O)[O-])ccc2Cl)c(C)c1	L major viab 98.3
COc1ccc(CCNC(=O)N2c3ccccc3Sc3ccccc32)cc1	L major viab 68 (no result: b-catenin transl)
Cc1ccc(NC(=O)Cn2nnc(-c3ccccc3NC(=O)c3cccs3)n2)cc1	MT stabilize HCS 21, b-catenin transl 58
CCC(C)[C@H](Nc1nc(-c2ccccc2)nc2c1oc1ccccc12)C(=O)O (some centres undefined)	none
CCOC(=O)c1c(CSC(=N)N)n(C)c2cc(Br)c(OC(C)=O)cc12	none (no result: APP 5UTR inh, L major viab, MT stabilize HCS)
CCOC(=O)c1c(NC(=O)C2=C(C)NC(=S)NC2c2ccc(C)cc2)sc(C)c1C (centres undefined)	L major viab 80.6
O=C(Cn1nnc(-c2ccccc2Cl)n1)N1CCN(S(=O)(=O)c2ccc(Cl)cc2)CC1	L major viab 99
CC1CCCCN1C(=S)Nc1ccc2nc3n(c(=O)c2c1)CCCCC3 (centres undefined)	L major viab 59 (no result: b-catenin transl)
COc1ccc(NC(=O)Cn2nnc(-c3ccccc3NC(=O)c3cccs3)n2)cc1	MT stabilize HCS 19
CCNC(=S)Nc1cc(Cl)ccc1Oc1ccccc1	L major viab 67
Cc1cccc(Nc2nc(N)nc(CC(=O)CSc3ccc(Cl)cc3)n2)c1	none
CCOC(=O)CN1C(=O)C2Cc3ccccc3CN2C1=S (centres undefined)	none
CSc1nc(N(C)NC(=O)c2ccccc2)c2ccccc2n1	BaF3 parental 69.0, APP 5UTR inh 95.8, MT stabilize HCS 32.9, Ba/F3 V617F tox 69.5, b-catenin transl 54.0
O=C(NN1CCOCC1)c1sc2cccc(F)c2c1Cl	none
CSC1=NC(C)(C)C=C(/C=C/c2c(Cl)cccc2Cl)N1	L major viab 58.3
CCC(O)CNc1nc(-n2nc(C)cc2C)nc2sc3c(c12)CCCC3 (centres undefined)	none (no result: BaF3 parental, APP 5UTR inh, L major viab, MT stabilize HCS, Ba/F3 V617F tox)
COc1cccc(C(=O)N2CCC(N3CC(C)OC(C)C3)CC2)c1 (centres undefined)	L major viab 73
Cc1nnsc1-c1nnc(SCC(=O)c2ccccc2)n1C1CC1	none (no result: APP 5UTR inh, L major viab, MT stabilize HCS)
